# pIC50, pKi: −log10 of the molar value. Where no end group is shown, it is not given here.
# Legend:
# [1] = target: human CD36 (CD36-overexpressing HeLa cells) (Homo sapiens, UniProt P16671); experiment: Competition with Alexa-Fluor-488 oxLDL uptake in CD36-overexpressing HeLa cells; type: cell-based
# [2] = Liver toxicity by serum transaminases in 5/6Nx+AngII mice; type: in vivo, mouse; conditions: mice 5/6Nx+AngII treated with 5A 5 mg/kg/day, 4 weeks
# Procedure, shortened: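 C57BL/6 mice underwent 5/6 nephrectomy: left kidney resection at week −1, then right nephrectomy at week 0. Animals were kept if the resected-to-removed kidney weight ratio was 0.5–0.65. Buprenorphine was given at 0.1 mg/kg after surgery and 0.05 mg/kg at 18 h. Val5-AngII (0.75 µg/kg/min, in sterile water) and 5A (5 mg/kg/day) were infused by separate subcutaneous osmotic mini-pumps placed at right nephrectomy.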
# human CD36 (CD36-overexpressing HeLa cells), sequence (P16671 whole entry): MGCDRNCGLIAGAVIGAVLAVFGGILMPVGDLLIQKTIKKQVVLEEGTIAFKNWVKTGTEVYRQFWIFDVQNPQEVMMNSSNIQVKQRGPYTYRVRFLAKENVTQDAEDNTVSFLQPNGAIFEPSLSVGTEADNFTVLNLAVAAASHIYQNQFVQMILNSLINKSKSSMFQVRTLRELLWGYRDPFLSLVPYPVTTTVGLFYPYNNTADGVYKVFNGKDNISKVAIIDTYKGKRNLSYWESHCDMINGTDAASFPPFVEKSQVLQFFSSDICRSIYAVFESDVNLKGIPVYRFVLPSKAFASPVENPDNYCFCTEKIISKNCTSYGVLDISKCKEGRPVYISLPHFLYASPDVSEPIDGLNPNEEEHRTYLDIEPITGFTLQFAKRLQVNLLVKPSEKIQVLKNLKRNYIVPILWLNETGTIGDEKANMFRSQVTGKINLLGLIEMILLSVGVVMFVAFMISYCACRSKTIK
sequence,measurement,setting,value
DWLKAFYDKVAEKLKEAFPDWAKAAYDKAAEKAKEAA [5A],pIC50,[1],5.12
same,pKi,[1],5.84
same,"Liver toxicity, serum transaminases",[2],did not have liver toxicity

# — PMC4800337 (Kidney international, 2016)
